According to article PMC8906121 (Current Research in Parasitology & Vector-borne Diseases, 2021):
pEC50, pKd: −log10 of the molar value.

Assays:
[1] = test system: Anopheles funestus FANG (susceptible); assay: Glazed tile contact bioassay, strain FANG; format: in vivo; details: for LC50 (solo contact toxicity of synergist): synergist alone, 30 min exposure; for LC50 (solo contact toxicity of synergist) / LC50: mortality 24 h; for LC50: female adults, contact exposure 30 min
In short: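 Adults aged 3–5 days, chilled to anaesthetize, recovered 1 h, then held 30 min on acetone-treated glazed tiles in two replicates of 10. Kept overnight on 10% dextrose; mortality scored at 24 h. Acetone-only control; Abbott correction for 5–20% control mortality, above 20% invalid. At least five repeats; probit LC50 with 95% CI. Synergist solo toxicity was tested the same way at 250–10,000 ppm.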

[2] = test system: Anopheles funestus FUMOZ-R (resistant); assay: Glazed tile contact bioassay, strain FUMOZ-R; format: in vivo; details: for LC50 (solo contact toxicity of synergist): synergist alone, 30 min exposure; for LC50 (solo contact toxicity of synergist) / LC50: mortality 24 h; for LC50: female adults, contact exposure 30 min
[3] = target: para-type voltage-gated sodium channels of Musca domestica (Musca domestica, UniProt Q25439); assay: Fluorescence-based membrane potential cation influx assay; format: cell-based; details: for pEC50: EC50, HEK293-VGSC cells, membrane potential fluorescence
Sequence of para-type voltage-gated sodium channels of Musca domestica (Q25439 1-2105): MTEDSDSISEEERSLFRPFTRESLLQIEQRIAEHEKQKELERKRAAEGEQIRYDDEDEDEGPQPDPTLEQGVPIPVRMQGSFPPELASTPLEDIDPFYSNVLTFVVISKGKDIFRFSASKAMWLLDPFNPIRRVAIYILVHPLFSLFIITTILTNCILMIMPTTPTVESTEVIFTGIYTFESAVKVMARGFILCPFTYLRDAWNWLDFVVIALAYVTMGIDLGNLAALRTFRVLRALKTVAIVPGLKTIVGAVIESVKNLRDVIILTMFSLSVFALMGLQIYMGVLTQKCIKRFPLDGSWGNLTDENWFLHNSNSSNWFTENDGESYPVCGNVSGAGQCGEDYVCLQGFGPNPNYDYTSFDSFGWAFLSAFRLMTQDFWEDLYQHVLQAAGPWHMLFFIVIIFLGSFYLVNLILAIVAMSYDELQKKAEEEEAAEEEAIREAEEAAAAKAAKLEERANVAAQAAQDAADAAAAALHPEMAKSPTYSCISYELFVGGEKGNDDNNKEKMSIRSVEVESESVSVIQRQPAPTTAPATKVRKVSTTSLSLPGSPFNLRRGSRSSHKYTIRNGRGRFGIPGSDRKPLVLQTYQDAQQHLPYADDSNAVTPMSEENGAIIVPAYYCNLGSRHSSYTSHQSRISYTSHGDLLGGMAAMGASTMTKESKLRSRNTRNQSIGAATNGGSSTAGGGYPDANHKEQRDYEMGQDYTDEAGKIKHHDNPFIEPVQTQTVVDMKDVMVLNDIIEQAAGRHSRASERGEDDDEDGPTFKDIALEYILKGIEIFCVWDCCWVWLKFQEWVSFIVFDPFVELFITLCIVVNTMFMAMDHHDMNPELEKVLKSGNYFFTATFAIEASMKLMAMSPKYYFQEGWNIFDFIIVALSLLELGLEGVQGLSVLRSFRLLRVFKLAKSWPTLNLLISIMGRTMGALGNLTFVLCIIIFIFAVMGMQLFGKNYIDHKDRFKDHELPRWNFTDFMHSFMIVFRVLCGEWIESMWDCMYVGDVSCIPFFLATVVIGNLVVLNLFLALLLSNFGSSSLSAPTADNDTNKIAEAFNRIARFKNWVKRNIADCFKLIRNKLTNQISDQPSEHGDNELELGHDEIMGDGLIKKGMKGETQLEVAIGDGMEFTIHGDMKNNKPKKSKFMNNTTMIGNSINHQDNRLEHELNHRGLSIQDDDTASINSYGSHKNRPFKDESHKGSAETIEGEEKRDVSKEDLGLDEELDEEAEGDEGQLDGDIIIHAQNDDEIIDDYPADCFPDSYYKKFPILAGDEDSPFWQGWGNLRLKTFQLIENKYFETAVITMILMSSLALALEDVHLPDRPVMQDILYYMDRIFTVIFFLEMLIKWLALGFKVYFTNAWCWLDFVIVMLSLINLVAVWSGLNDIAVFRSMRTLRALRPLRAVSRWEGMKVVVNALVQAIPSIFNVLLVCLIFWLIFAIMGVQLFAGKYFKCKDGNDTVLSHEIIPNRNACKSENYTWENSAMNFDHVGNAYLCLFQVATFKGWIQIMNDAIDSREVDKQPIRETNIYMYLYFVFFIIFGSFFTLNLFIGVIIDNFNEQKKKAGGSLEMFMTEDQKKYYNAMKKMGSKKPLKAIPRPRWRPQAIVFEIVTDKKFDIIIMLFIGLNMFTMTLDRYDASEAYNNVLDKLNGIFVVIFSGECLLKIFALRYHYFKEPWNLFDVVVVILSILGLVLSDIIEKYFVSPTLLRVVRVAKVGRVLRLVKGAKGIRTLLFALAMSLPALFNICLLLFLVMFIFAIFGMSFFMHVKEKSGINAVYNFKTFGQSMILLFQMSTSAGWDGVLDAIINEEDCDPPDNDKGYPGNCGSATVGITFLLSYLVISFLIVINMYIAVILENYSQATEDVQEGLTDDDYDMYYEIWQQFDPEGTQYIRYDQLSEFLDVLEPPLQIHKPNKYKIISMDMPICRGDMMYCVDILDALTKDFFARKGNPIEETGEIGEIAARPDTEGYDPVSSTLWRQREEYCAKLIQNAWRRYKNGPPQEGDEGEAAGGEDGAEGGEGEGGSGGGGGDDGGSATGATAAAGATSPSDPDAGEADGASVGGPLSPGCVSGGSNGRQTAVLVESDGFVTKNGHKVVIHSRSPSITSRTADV

[4] = test system: cytochrome P450s of microsomal preparations of Anopheles funestus strain FANG; assay: Michaelis-Menten kinetics of BOMFC O-debenzylation, FANG microsomes; format: biochemical; details: read-out: apparent Km
In short: (§1)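 Microsomes from 30–50 adults, homogenized in pH 7.6 phosphate buffer with sucrose, DTT and EDTA, then spun 5,000× g, 15,000× g and 100,000× g at 4 °C. 4 μg protein incubated 1 h at 20 ± 1 °C with eleven BOMFC levels (200–0.195 μM) and 1 mM NADPH, in 0.01% zwittergent with 0.05% BSA. Stopped with pH 10 red-ox mix; hydroxycoumarin fluorescence read; quadruplicates; Michaelis-Menten fit.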

[5] = test system: cytochrome P450s of microsomal preparations of Anopheles funestus strain FUMOZ-R; assay: Michaelis-Menten kinetics of BOMFC O-debenzylation, FUMOZ-R microsomes; format: biochemical; details: read-out: apparent Km
In short: as §1

Drosophila wildtype VGSC = Drosophila wildtype VGSC expressed in Xenopus oocytes; ref Vais et al., 2003; cited from earlier work

**Q.** What does the source list for CCCOC/C(=N\c1ccc(Cl)cc1C(F)(F)F)n1ccnc1 [Triflumizole, triflumizole]?
**A.** LC50 (solo contact toxicity of synergist) [1]: 136 mg/m^2; LC50 (solo contact toxicity of synergist) [2]: 392 mg/m^2

**Q.** For Nn1nnc2ccccc21 [1-ABT, 1-aminobenzotriazole], which mortality at 750 mg/m2 ([1]; Anopheles funestus) is on record?
**A.** Its mortality at 750 mg/m2 is < 10%.

**Q.** And the mortality at 750 mg/m2 ([2]; Anopheles funestus)?
**A.** The mortality at 750 mg/m2 was < 10%.

**Q.** What does the source list for CC1(C)[C@H](C=C(Cl)Cl)[C@H]1C(=O)OCc1c(F)c(F)cc(F)c1F [Transfluthrin, 2,3,5,6-tetrafluorobenzyl(1R,3S)-3-(2,2-dichlorovinyl)-2,2-dimethylcyclo-propanecarboxylate]?
**A.** LC50 [1]: 0.023 mg/m^2; fold more active than permethrin ([1]; glazed tile bioassays against strain FANG): ≤ 25 fold; fold less active on VGSC than deltamethrin ([3]; compared with deltamethrin): more than 100 fold; LC50 [2]: 0.0576 mg/m^2

**Q.** What does the source list for CC1(C)C(C=C(Cl)Cl)C1C(=O)OCc1cccc(Oc2ccccc2)c1 (stereo not drawn) [Permethrin, permethrin]?
**A.** LC50 [1]: 0.543 mg/m^2; pEC50 [3]: 6.14; RR fold lower than for deltamethrin ([2]; FUMOZ-R resistance ratio compared with deltamethrin): ~30 fold; Resistance ratio (RR) ([2]; LC50 FUMOZ-R divided by LC50 FANG): 7.76; LC50 [2]: 4.21 mg/m^2

**Q.** For CCCCOCCOCCOCc1cc2c(cc1CCC)OCO2 [PBO, piperonyl butoxide], which “LC50 (solo contact toxicity of synergist)” value [1] is on record?
**A.** Its value is 325 mg/m^2.

**Q.** And the “LC50 (solo contact toxicity of synergist)” value [2]?
**A.** The value was > 1,000 mg/m^2.

**Q.** Which LC50 [1] does the source give for CC1(C)C(C=C(Cl)Cl)C1C(=O)OC(C#N)c1cccc(Oc2ccccc2)c1 (stereo not drawn) [Cypermethrin] here?
**A.** The LC50 was 0.0968 mg/m^2.

**Q.** And the pEC50 [3]?
**A.** Its pEC50 is 7.41.

**Q.** And the LC50 [2]?
**A.** The LC50 was 7.54 mg/m^2.

**Q.** With O=c1cc(C(F)(F)F)c2ccc(OCOCc3ccccc3)cc2o1 [BOMFC, 7-benzyloxymethoxy-4-trifluoromethylcoumarin] as the compound, how does the Km [4] read?
**A.** Its Km is 5.76 µM.

**Q.** What about the Km [5] of the same compound?
**A.** Its Km is 4.41 µM.

**Q.** For CC1(C)[C@H](C(=O)O[C@H](C#N)c2cccc(Oc3ccccc3)c2)[C@@H]1C=C(Br)Br [Deltamethrin, deltamethrin], which LC50 [1] is on record?
**A.** Its LC50 is 0.0206 mg/m^2.

**Q.** What about the pEC50 [3] of the same compound?
**A.** The pEC50 was 8.28.

**Q.** And the pKd (Drosophila wildtype VGSC)?
**A.** Its pKd is 8.33.

**Q.** What about the LC50 [2] of the same compound?
**A.** The LC50 was 4.61 mg/m^2.
